The values below come from ChEMBL document CHEMBL3112437, “Virtual screening reveals allosteric inhibitors of the Toxoplasma gondii thymidylate synthase-dihydrofolate reductase” (Bioorg Med Chem Lett, 2014).

Assay [1] has as its target T1, Bifunctional dihydrofolate reductase-thymidylate synthase (Toxoplasma gondii) (UniProt Q07422).
T1 sequence (whole entry): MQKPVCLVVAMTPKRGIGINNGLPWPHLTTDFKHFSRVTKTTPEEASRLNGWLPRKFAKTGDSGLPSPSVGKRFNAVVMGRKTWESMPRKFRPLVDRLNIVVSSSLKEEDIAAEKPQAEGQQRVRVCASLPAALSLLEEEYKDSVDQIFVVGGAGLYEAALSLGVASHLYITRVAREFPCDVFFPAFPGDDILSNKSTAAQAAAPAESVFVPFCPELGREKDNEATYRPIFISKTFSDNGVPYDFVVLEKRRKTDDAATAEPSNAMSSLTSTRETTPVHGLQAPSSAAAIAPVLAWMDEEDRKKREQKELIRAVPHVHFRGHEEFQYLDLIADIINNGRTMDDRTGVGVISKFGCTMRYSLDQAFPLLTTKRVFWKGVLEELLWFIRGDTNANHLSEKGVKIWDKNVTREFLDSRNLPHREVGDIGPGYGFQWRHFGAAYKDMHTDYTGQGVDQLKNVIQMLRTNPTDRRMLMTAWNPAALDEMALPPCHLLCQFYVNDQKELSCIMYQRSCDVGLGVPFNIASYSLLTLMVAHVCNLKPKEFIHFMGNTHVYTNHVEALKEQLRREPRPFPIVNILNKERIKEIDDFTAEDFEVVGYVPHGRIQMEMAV
The experiment in a line: (§1) Inhibition of Toxoplasma gondii TS-DHFR by Michaelis-Menten plot analysis in presence of bovine serum albumin. The method, boiled down:
(§2)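 Promiscuity (aggregation) check: TgTS-DHFR was preincubated with 0.1 mg/mL BSA before inhibitor was added. TS inhibitory potency was then determined.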

The target of assay [2] is T2, Bifunctional dihydrofolate reductase-thymidylate synthase (Toxoplasma gondii, UniProt Q07422).
T2 sequence (Q07422 whole entry): T1 sequence (whole entry)
The assay is described as follows: Inhibition of Toxoplasma gondii TS-DHFR using methylenetetrahydrofolate/dUMP as sustrate. The method, boiled down:
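T. gondii TS-DHFR was preincubated with dUMP before compound was added. TS activity was measured across varying compound concentrations. Data were fit to a Michaelis-Menten curve for IC50. Duplicate points; SD between repeats.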

Assay [3] concerns the target T2, Bifunctional dihydrofolate reductase-thymidylate synthase. The assay is described as follows: Inhibition of Toxoplasma gondii TS-DHFR using methylenetetrahydrofolate/dUMP as sustrate preincubated for 10 mins followed by substrate addition. The method, boiled down: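 T. gondii TS activity at varying compound concentrations. Compound was mixed with apo TS-DHFR, with no dUMP preincubation. Data were fit to a Michaelis-Menten curve to give IC50. Points in duplicate; SD between repeats.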

Assay [4] addresses T3, Dihydrofolate reductase (Homo sapiens) (UniProt P00374).
T3 sequence (whole entry): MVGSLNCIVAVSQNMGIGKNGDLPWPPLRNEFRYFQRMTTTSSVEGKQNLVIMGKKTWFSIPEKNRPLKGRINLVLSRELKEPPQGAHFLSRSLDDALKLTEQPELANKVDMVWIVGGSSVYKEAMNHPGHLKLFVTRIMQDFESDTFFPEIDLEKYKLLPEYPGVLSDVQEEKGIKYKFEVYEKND
The experiment in a line: Inhibition of DHFR (unknown origin).

In assay [5] the target is T1, Bifunctional dihydrofolate reductase-thymidylate synthase (Toxoplasma gondii). The assay is described as follows: Noncompetitive inhibition of Toxoplasma gondii TS-DHFR using methylenetetrahydrofolate as substrate at 25 uM by Michaelis-Menten plot analysis.
For assay [6] the target is unchanged. The experiment in a line: Mixed type inhibition of Toxoplasma gondii TS-DHFR using dUMP as substrate at 25 uM by Michaelis-Menten plot analysis.
The target in assay [7] is T2, Bifunctional dihydrofolate reductase-thymidylate synthase. Described as §1. The method, boiled down:
as §2

Calls of active or inactive are those of the source. The calls are words filed in the database; no cut-off is given here.

As a reminder, the IC50 is the concentration at which inhibition is half-maximal.

In the case of `O=C(Nc1ccccc1)OCc1ccc(-c2cc(C(F)(F)F)cc(C(F)(F)F)c2)o1`, the inhibition result in assay [1] was “inactive”. The values for the IC50 in assay [2] and in assay [3] were 190 µM and 54 µM, respectively.

`COC(=O)Nc1nc2cc(-c3nnc(O)c4ccccc34)ccc2[nH]1`: the inhibition result in assay [4] was “inactive”. The inhibition result in assay [5] and in assay [6] was “Active” throughout. The IC50 in assay [7] worked out at 139 µM; in assay [2], 142 µM; in assay [3] it was 51 µM.
